As usually defined, the inhibition is how much of the control response was suppressed.

The text below walks through data of ChEMBL document CHEMBL1649370, “Penetratin analogues acting as antifungal agents” (2011).

Assay type in all cases: functional
The subject of assay [1] is Candida albicans. Kind of assay: Antifungal activity against Candida albicans ATCC 10231 assessed as inhibition of fungal growth at 200 uM after 24 hrs by microplate analysis. Conditions: ATCC 10231, 24 h. The gist of the method: (§1)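 Broth microdilution in RPMI-1640. Peptide DMSO stocks were diluted to final concentrations of 200–3.125, with DMSO ≤2%. Inoculum was 1–5×10³ CFU/mL from Sabouraud-chloramphenicol agar cultures (24 h, 35 °C). Plates were held in a moist, dark chamber at 35 °C: 24 h for C. albicans, 48 h for C. neoformans.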

Assay [2] deals with Candida albicans. Kind of assay: Antifungal activity against Candida albicans ATCC 10231 assessed as inhibition of fungal growth at 100 uM after 24 hrs by microplate analysis. Conditions: ATCC 10231, 24 h. Summed up: as §1
Assay [3] concerns Candida albicans. Kind of assay: Antifungal activity against Candida albicans ATCC 10231 assessed as inhibition of fungal growth at 50 uM after 24 hrs by microplate analysis. Conditions: ATCC 10231, 24 h. Summed up: as §1
Assay [4] relates to Candida albicans. Kind of assay: Antifungal activity against Candida albicans ATCC 10231 assessed as inhibition of fungal growth at 25 uM after 24 hrs by microplate analysis. Conditions: ATCC 10231, 24 h. The gist of the method:
as §1

Assay [5] has as its system Candida albicans. Kind of assay: Antifungal activity against Candida albicans ATCC 10231 assessed as inhibition of fungal growth at 12.5 uM after 24 hrs by microplate analysis. Particulars: ATCC 10231, 24 h. Summed up: as §1
Assay [6] relates to Candida albicans. Kind of assay: Antifungal activity against Candida albicans ATCC 10231 assessed as inhibition of fungal growth at 6.25 uM after 24 hrs by microplate analysis. Particulars: ATCC 10231, 24 h. The gist of the method:
as §1

Assay [7] deals with Cryptococcus neoformans. Kind of assay: Antifungal activity against Cryptococcus neoformans ATCC 32264 assessed as inhibition of fungal growth at 200 uM after 48 hrs by microplate analysis. Conditions: ATCC 32264, 48 h. The gist of the method:
as §1

Assay [8] deals with Cryptococcus neoformans. Kind of assay: Antifungal activity against Cryptococcus neoformans ATCC 32264 assessed as inhibition of fungal growth at 100 uM after 48 hrs by microplate analysis. Conditions: ATCC 32264, 48 h. The gist of the method: as §1
Assay [9] has as its system Cryptococcus neoformans. Kind of assay: Antifungal activity against Cryptococcus neoformans ATCC 32264 assessed as inhibition of fungal growth at 50 uM after 48 hrs by microplate analysis. Particulars: ATCC 32264, 48 h. The gist of the method: as §1
Assay [10] has as its system Cryptococcus neoformans. Kind of assay: Antifungal activity against Cryptococcus neoformans ATCC 32264 assessed as inhibition of fungal growth at 25 uM after 48 hrs by microplate analysis. Particulars: ATCC 32264, 48 h. The gist of the method: as §1
In assay [11] the test system is Cryptococcus neoformans. Kind of assay: Antifungal activity against Cryptococcus neoformans ATCC 32264 assessed as inhibition of fungal growth at 12.5 uM after 48 hrs by microplate analysis. Particulars: ATCC 32264, 48 h. Summed up:
as §1

For assay [12], the system named is Cryptococcus neoformans. Kind of assay: Antifungal activity against Cryptococcus neoformans ATCC 32264 assessed as inhibition of fungal growth at 6.25 uM after 48 hrs by microplate analysis. Conditions: ATCC 32264, 48 h. The gist of the method:
as §1

Turning to `CC[C@H](C)[C@H](NC(=O)[C@H](CCCCN)NC(=O)[C@@H](NC(=O)[C@H](CCC(N)=O)NC(=O)[C@H](CCCNC(=N)N)NC(=O)[C@H](Cc1c[nH]c2ccccc12)NC(=O)[C@H](CCCNC(=N)N)NC(=O)[C@H](Cc1ccccc1)NC(=O)[C@@H](N)Cc1cnc[nH]1)[C@@H](C)CC)C(=O)N[C@@H](Cc1c[nH]c2ccccc12)C(=O)N[C@@H](Cc1ccccc1)C(=O)N[C@@H](CCC(N)=O)C(=O)N[C@@H](CC(N)=O)C(=O)N[C@@H](CCCNC(=N)N)C(=O)N[C@@H](CCCNC(=N)N)C(=O)N[C@@H](CC[S+](C)[O-])C(=O)N[C@@H](CCCCN)C(=O)N[C@@H](Cc1c[nH]c2ccccc12)C(=O)N[C@@H](CCCCN)C(=O)N[C@@H](CCCCN)C(N)=O` (some centres undefined), the inhibition at 200 µM in the assay with Candida albicans [1] and in the assay with Cryptococcus neoformans [7] was 100% each time. Moreover, the inhibition at 100 µM in the assay with Candida albicans [2] and in the assay on Cryptococcus neoformans [8] was 100% throughout. In addition, the results for the inhibition at 50 µM in the assay with Candida albicans [3] and in the assay on Cryptococcus neoformans [9] were 93.7% and 100%, respectively. In addition, the inhibition at 25 µM amounted to 5.96% in the assay on Candida albicans [4] and 100% in the assay with Cryptococcus neoformans [10]. In addition, the values for the inhibition at 12.5 µM with Candida albicans [5] and in the assay on Cryptococcus neoformans [11] were 3.95% and 99.3%, respectively. In addition, the inhibition at 6.25 µM in the assay on Candida albicans [6] was 2.9%; with Cryptococcus neoformans [12], 95.1%.

`N=C(N)NCCC[C@H](NC(=O)CNC(=O)[C@@H](N)Cc1ccc(O)cc1)C(=O)N[C@@H](CCCCN)C(=O)N[C@@H](CCCCN)C(=O)N[C@@H](CCCNC(=N)N)C(=O)N[C@@H](CCCNC(=N)N)C(=O)N[C@@H](CCC(N)=O)C(=O)N[C@@H](CCCNC(=N)N)C(=O)N[C@@H](CCCNC(=N)N)C(=O)N[C@@H](CCCNC(=N)N)C(=O)N[C@@H](CS)C(N)=O`: the inhibition at 200 µM amounted to 99.1% in the assay on Candida albicans [1] and 100% in the assay with Cryptococcus neoformans [7]. Moreover, the inhibition at 100 µM amounted to 99.1% with Candida albicans [2] and 100% in the assay on Cryptococcus neoformans [8]. For the same compound, the inhibition at 50 µM in the assay on Candida albicans [3] was 6.75%; with Cryptococcus neoformans [9] it was 61.3%. Moreover, the results for the inhibition at 25 µM in the assay on Candida albicans [4] and with Cryptococcus neoformans [10] were 6.71% and 1.75%, respectively. Moreover, the inhibition at 12.5 µM in the assay on Candida albicans [5] came to 6.12%; with Cryptococcus neoformans [11], 0%. Besides, the results for the inhibition at 6.25 µM in the assay with Candida albicans [6] and in the assay with Cryptococcus neoformans [12] were 4.97% and 0%, respectively.

Regarding `C[C@@H]1[C@H](O)[C@@H](C)/C=C/C=C/C=C/C=C/C=C/C=C/C=C/[C@H](O[C@@H]2O[C@H](C)[C@@H](O)[C@H](N)[C@@H]2O)C[C@@H]2O[C@](O)(C[C@@H](O)C[C@@H](O)[C@H](O)CC[C@@H](O)C[C@@H](O)CC(=O)O[C@H]1C)C[C@H](O)[C@H]2C(=O)O` [AMPHOTERICIN B], the inhibition at 200 µM in the assay with Candida albicans [1] and with Cryptococcus neoformans [7] was 100% each time. Besides, the inhibition at 100 µM with Candida albicans [2] and in the assay with Cryptococcus neoformans [8] was 100% in each case. Also, the inhibition at 50 µM in the assay on Candida albicans [3] and in the assay with Cryptococcus neoformans [9] was 100% each time. Also, the inhibition at 25 µM in the assay on Candida albicans [4] and with Cryptococcus neoformans [10] was 100% in each case. Moreover, the inhibition at 12.5 µM in the assay on Candida albicans [5] and in the assay on Cryptococcus neoformans [11] was 100% each time. For the same compound, the inhibition at 6.25 µM in the assay on Candida albicans [6] and with Cryptococcus neoformans [12] was 100% each time.

Take `CC(=O)N1CCN(c2ccc(OCC3COC(Cn4ccnc4)(c4ccc(Cl)cc4Cl)O3)cc2)CC1` (centres undefined) [KETOCONAZOLE]: the inhibition at 200 µM in the assay with Candida albicans [1] and in the assay on Cryptococcus neoformans [7] was 100% in each case. In addition, the inhibition at 100 µM with Candida albicans [2] and with Cryptococcus neoformans [8] was 100% throughout. Besides, the inhibition at 50 µM with Candida albicans [3] and in the assay with Cryptococcus neoformans [9] was 100% in each case. The inhibition at 25 µM in the assay with Candida albicans [4] and with Cryptococcus neoformans [10] was 100% each time. For the same compound, the inhibition at 12.5 µM in the assay on Candida albicans [5] and in the assay on Cryptococcus neoformans [11] was 100% throughout. The inhibition at 6.25 µM with Candida albicans [6] and in the assay on Cryptococcus neoformans [12] was 100% each time.

Turning to “H-KQIKIWFQNKKMKWKK-NH2 [KQIKIWFQNKKMKWKK-NH2]”, the inhibition at 200 µM with Candida albicans [1] and with Cryptococcus neoformans [7] was 100% each time. The inhibition at 100 µM in the assay with Candida albicans [2] and with Cryptococcus neoformans [8] was 100% in each case. Besides, the inhibition at 50 µM in the assay on Candida albicans [3] and in the assay on Cryptococcus neoformans [9] was 100% in each case. The inhibition at 25 µM in the assay with Candida albicans [4] came to 8.41%; with Cryptococcus neoformans [10] it was 98.5%. The inhibition at 12.5 µM is 5.97% in the assay with Candida albicans [5] and 72% with Cryptococcus neoformans [11]. For the same compound, the inhibition at 6.25 µM is 3.24% with Candida albicans [6] and 64.5% in the assay with Cryptococcus neoformans [12].

Regarding H-RQIRIWFQNRRMRWRR-NH2, the inhibition at 200 µM with Candida albicans [1] and in the assay on Cryptococcus neoformans [7] was 100% in each case. For the same compound, the inhibition at 100 µM in the assay on Candida albicans [2] and with Cryptococcus neoformans [8] was 100% throughout. The inhibition at 50 µM stood at 98.9% with Candida albicans [3] and 100% in the assay with Cryptococcus neoformans [9]. Also, the inhibition at 25 µM was determined as 6.16% in the assay with Candida albicans [4] and 81.7% with Cryptococcus neoformans [10]. Also, the results for the inhibition at 12.5 µM in the assay on Candida albicans [5] and in the assay on Cryptococcus neoformans [11] were 4.38% and 77.5%, respectively. Also, the values for the inhibition at 6.25 µM with Candida albicans [6] and in the assay on Cryptococcus neoformans [12] were 3.71% and 43.3%, respectively.

Consider H-RWWKWWWWWRRWKWKK-NH2, for which the inhibition at 200 µM in the assay on Candida albicans [1] and with Cryptococcus neoformans [7] was 100% each time. In addition, the inhibition at 100 µM in the assay with Candida albicans [2] is 99.1%; with Cryptococcus neoformans [8], 90%. Also, the values for the inhibition at 50 µM in the assay with Candida albicans [3] and with Cryptococcus neoformans [9] were 95.8% and 77.5%, respectively. The inhibition at 25 µM in the assay on Candida albicans [4] turned out to be 30.9%; in the assay on Cryptococcus neoformans [10] it was 44.2%. Further, the figures for the inhibition at 12.5 µM with Candida albicans [5] and in the assay with Cryptococcus neoformans [11] were 14.8% and 31.5%, respectively. The inhibition at 6.25 µM was 8.72% with Candida albicans [6] and 22.6% in the assay with Cryptococcus neoformans [12].
